From PubChem BioAssay
HSP90 refold inh: blocks HSP90-mediated luciferase refolding in reticulocyte lysate | actives 0.91% (n = 290,000) | AID 1789 | Rabbit reticulocyte lysate, luciferase refolding luminescence, 3 h | inhibition, % at 5.6 µM;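 active = inhibition above the screen-wide mean plus 3 SD, computed separately per campaign, cut at about 16% in these data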;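 also: inhibitors lower the luminescence because luciferase stays unfolded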
STAT3 act: increases IL-6 driven STAT3 reporter signal; U3A cells, IL-6 STAT3-luciferase reporter, luminescence; 100% = signal with IL-6 EC80 alone; activation (% of control), % at 5.6 µM; actives 0.91% (n = 190,000);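 active = activation above the screen-wide mean of compound activation plus 3 SD, cut at about 130% in these data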
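Test system: human U3A cells carrying STAT3-luciferase construct; control set: IL-6-only wells as 100% reference; timing: compound pre-incubation 1 h before IL-6, then 6 h stimulation at 37 °C; also added: IL-6 stimulus at 33 ng/mL final; evaluation: % activation versus median of IL-6-stimulated wells; detection: reporter luminescence signal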
STAT1 inh-1: STAT1 signaling inhibition. NIH 3T3 STAT1-luciferase reporter, IFN-gamma, luminescence. inhibition, % at 5.5 µM. actives 0.35% (n = 200,000);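 active = inhibition above a set limit, the mean inhibition across all tested compounds plus 3 SD, cut at about 34% in these data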
C8 TRAIL sens: caspase-8 TRAIL sensitization | NB7+C8 cells + TRAIL, ATPlite viability luminescence | inhibition (viability loss, TRAIL sensitization), % at 10 µM | actives 1% (n = 360,000);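 active = compounds causing at least 50% loss of cell viability in the single-dose screen, relative to plate controls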
STAT3 blocker: inhibitors of IL-6 induced STAT3 signaling. U3A cells, IL-6 STAT3-luciferase reporter, luminescence; host cell line lacks STAT1. inhibition, % at 5.5 µM. actives 0.89% (n = 190,000). AID 862;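 active = inhibition above the mean inhibition across all screened compounds plus 3 SD, cut at about 44% in these data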
PPC-1+TRAIL kill: kills PPC-1 cancer cells in the presence of TRAIL; PPC-1 cells + TRAIL, ATPLite viability luminescence; cell killing (% activity), % at 4 µM or 5 µM; actives 0.41% (n = 220,000);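 active = cell killing above 50% in the first pass at 4 µM, then a duplicate retest at 5 µM averaging 50% or more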
STAT1 inh-2: confirmation of STAT1 signaling inhibitors | AID 1263 | shares compounds with STAT1 inh-1 | NIH 3T3 STAT1-luciferase reporter, IFN-gamma, luminescence | actives 55% (n = 200) | inhibition, % at 5.5 µM;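 active = triplicate mean inhibition exceeding the hit cutoff computed for the primary STAT1 screen, cut at about 35% in these data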
NFkB inh: inhibits NF-kappaB, counter-screen to STAT1 inhibitors. actives 30% (n = 200). inhibition, % at 5.7 µM. HEK293T NF-kB luciferase reporter, TNF-alpha induced, luminescence. shares compounds with STAT1 inh-1. AID 1303;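 active = inhibition above the mean of solvent-only control wells plus 3 SD of those wells, cut at about 15% in these data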
STAT3 inh 2: STAT3 inhibition in STAT1 inhibitor counter-screen; shares compounds with STAT1 inh-1; U3A cells, IL-6 STAT3 luciferase reporter, luminescence; cells lacking STAT1; inhibition, % at 5.7 µM; actives 20% (n = 200); AID 1310;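 active = inhibition above the mean of solvent-only control wells plus 3 SD, set per campaign, cut at about 25% in these data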
Numbers stand for hits; 0 = inactive; - = not tested or not shown. Hits are enriched below; roughly 2.3% of the tested compounds scored in any of these assays.

SMILES	HSP90 refold inh	STAT3 act	STAT1 inh-1	C8 TRAIL sens	STAT3 blocker	PPC-1+TRAIL kill	STAT1 inh-2	NFkB inh	STAT3 inh 2
Cc1ccc(CC#N)c(-c2c(CC#N)ccc(C)c2C)c1C	-	-	-	0	-	-	-	-	-
Clc1ccccc1N1CCN(c2ncnc3nc[nH]c23)CC1	58	0	37	0	0	0	0	0	0
O=C(C1CCC(CNS(=O)(=O)c2cccc3nsnc23)CC1)N1CCN(c2ccccn2)CC1 (centres undefined)	0	0	35	0	0	0	0	0	0
COc1ccc(-c2c(-c3ccc(O)cc3O)n[nH]c2C(F)(F)F)cc1	0	-	-	0	-	0	-	-	-
CCCC(=O)Nc1ccc(NC(=O)c2cccc(OC)c2)nc1	0	0	0	0	0	0	-	-	-
CCOc1ccc(-c2nc(CSCC(=O)NCc3ccco3)c(C)o2)cc1	0	0	90	0	0	0	91	49	0
Cc1ccc(S(=O)(=O)N(C)CC(=O)N2CCN(Cc3ccc4c(c3)OCO4)CC2)cc1	0	-	-	0	-	-	-	-	-
Cc1sc(-c2ccncc2)nc1OC(=O)c1ccc(F)cc1F	0	0	51	0	0	0	0	0	0
CC(=O)Nc1ccc(CNc2nc3cc(-c4cccc(C(F)(F)F)c4)sc3c(=O)n2C)cc1	-	-	-	0	-	-	-	-	-
CC12CCC(C(=O)NCc3ccccc3Cl)(C(Br)C1=O)C2(C)C (centres undefined)	0	0	0	0	0	0	-	-	-
COc1ccc(Cl)cc1C(=O)NC1CC(C)(C)NC(C)(C)C1	-	-	-	0	-	-	-	-	-
Cc1cc(=O)n(C(NC(=O)c2ccccc2)C(=O)c2ccccc2)cn1 (centres undefined)	0	0	42	0	0	0	46	0	0
Cn1c2ccccc2c(=O)c2c(=O)n(C3CCCCCC3)c(C3CCCCC3)nc21	0	0	0	0	0	0	-	-	-
Cc1cc2oc(=O)cc(CN3CCCc4ccccc43)c2cc1C	0	0	0	0	0	0	-	-	-
COC(=O)c1cc(NC(=O)/C=C/c2ccc3c(c2)OCO3)cc(C(=O)OC)c1	0	0	0	0	0	0	-	-	-
CCOC(=O)c1cc2c(=O)n3ccccc3nc2n(Cc2ccco2)c1=NC(=O)c1ccc(OC)cc1OC	0	0	60	0	0	0	0	0	25
COc1cccc(CNc2ncnc3cc(Cl)ccc23)c1	0	0	41	0	0	0	0	0	0
CCOc1ccccc1N1CCN(C(=O)c2cc(-c3cc(OC)ccc3OC)nc3ccccc23)CC1	0	-	-	0	-	-	-	-	-
Cc1ccc(NC(=O)C2CCN(C(=O)c3ccco3)CC2)cc1	0	-	-	0	-	-	-	-	-
COc1cccc(-n2nc(-c3ccnn3-c3ccc(F)cc3)c(=O)n(C)c2=O)c1	0	0	0	0	0	0	-	-	-
CCOC(=O)N1CCC(N2C(=O)c3ccccc3C2Nc2cccnc2)CC1 (centres undefined)	0	0	34	0	0	0	0	0	0
O=C(NNC(=O)c1cccc(S(=O)(=O)N2CCc3ccccc32)c1)c1ccccc1	0	0	35	0	0	0	36	0	0
O=C(c1ccco1)N1CCN(c2ncnc3c2[nH]c2ccccc23)CC1	0	0	44	-	0	0	47	0	0
Cc1cccc(NC(=O)c2sc3nc(-c4ccc(F)cc4)cn3c2C)n1	0	0	0	0	0	0	-	-	-
COc1cc(C(=O)OCC(=O)Nc2sccc2C(N)=O)cc(OC)c1OC	0	0	42	0	0	0	0	0	0
SMILES	HSP90 refold inh	STAT3 act	STAT1 inh-1	C8 TRAIL sens	STAT3 blocker	PPC-1+TRAIL kill	STAT1 inh-2	NFkB inh	STAT3 inh 2
O=C(c1ccco1)N1CCN(c2ccnc3cc(Cl)ccc23)CC1	0	0	35	0	0	0	43	24	0
COc1ccc(NC(=O)C2CCN(c3cc(-c4ccccc4)nc4ncnn34)CC2)cc1OC	0	0	42	0	0	0	53	19	36
CC1=NN(c2ccccc2)C(=O)C1N=Nc1ccc(S(N)(=O)=O)cc1 (centres undefined)	0	-	-	0	-	0	-	-	-
O=C(O)c1cccc(NS(=O)(=O)c2ccc(-c3ccc(S(=O)(=O)Nc4cccc(C(=O)O)c4)cc3)cc2)c1	0	0	0	0	0	0	-	-	-
O=C(c1ccc2c(c1)N(Cc1ccccc1)C(=O)c1ccccc1S2)N1CCCC1	0	0	52	0	0	0	45	0	0
N#Cc1ccc(-n2nnc3ccccc3c2=O)c([N+](=O)[O-])c1	-	-	-	0	-	-	-	-	-
COc1cc(/C=N/NC(=O)c2c(-c3ccccc3)noc2C)cc(OC)c1OC	0	0	0	0	0	0	-	-	-
CCCS(=O)(=O)c1nnnn1-c1cccc(OC)c1	0	0	46	0	0	0	52	24	0
CCOC(=O)N1CCN(C(=O)/C=C/c2c(C)nn(-c3ccc(F)cc3)c2Cl)CC1	0	0	62	0	0	0	40	0	0
CS(=O)(=O)Nc1ccc(C2=NN(C(=O)c3ccco3)C(c3cccc(F)c3)C2)cc1 (centres undefined)	0	0	56	0	0	0	0	0	0
O=C(c1ccco1)N1CCN(c2ncnc3c2[nH]c2ccc(Br)cc23)CC1	0	0	37	0	0	0	37	0	0
Cc1cccc(-n2cc(-c3ccccc3)c3c(N4CCOCC4)ncnc32)c1	0	0	38	0	0	0	0	0	0
O=C1C2C3C=CC(C3)C2C(=O)N1c1ccc(Cc2ccncc2)cc1 (centres undefined)	0	0	0	0	0	0	-	-	-
CCN(CC)S(=O)(=O)c1ccc(N2CCOCC2)c(NC(=O)c2cc(-c3ccccn3)nc3ccccc23)c1	0	0	66	0	0	0	46	0	0
O=C1Cn2c(nc3ccccc32)N1c1ccccc1F	0	0	0	0	0	0	-	-	-
Cc1ccc(C(=O)NC(=S)Nc2ccc(-c3ccc(CO)o3)cc2)cc1	0	0	64	0	0	0	0	0	0
CCOC(=O)c1nc(Nc2ccccc2C)c2ccccc2n1	0	0	0	0	0	-	-	-	-
COc1ccc(CNC(=O)C(c2ccc(C)cc2)N(Cc2cccs2)C(=O)c2ccc3c(c2)OCCO3)cc1 (centres undefined)	0	0	38	0	0	0	0	0	0
O=S(=O)(CCN1CCN(c2ccccc2O)CC1)c1ccc(Cl)cc1	-	-	-	0	-	-	-	-	-
